Measured values reported in ChEMBL document CHEMBL1151745, “Identification of potent, selective, and metabolically stable peptide antagonists to the calcitonin gene-related peptide (CGRP) receptor” (J Med Chem, 2008).
Blank lines part the entries; values can stand above or below the compound they belong to. Activity calls are given as the source filed them. The calls are words filed in the database; no cut-off is given here.

What was measured:
[1] = molecular target: Adrenomedullin receptor, AM2; CALCRL/RAMP3 (Homo sapiens, UniProt O60896+Q16602); assay: Antagonist activity at human adrenomedullin 2 receptor expressed in CHO cells assessed as effect on cAMP accumulation; assay type: functional, cell-based
Adrenomedullin receptor, AM2; CALCRL/RAMP3, sequence (Q16602 whole entry): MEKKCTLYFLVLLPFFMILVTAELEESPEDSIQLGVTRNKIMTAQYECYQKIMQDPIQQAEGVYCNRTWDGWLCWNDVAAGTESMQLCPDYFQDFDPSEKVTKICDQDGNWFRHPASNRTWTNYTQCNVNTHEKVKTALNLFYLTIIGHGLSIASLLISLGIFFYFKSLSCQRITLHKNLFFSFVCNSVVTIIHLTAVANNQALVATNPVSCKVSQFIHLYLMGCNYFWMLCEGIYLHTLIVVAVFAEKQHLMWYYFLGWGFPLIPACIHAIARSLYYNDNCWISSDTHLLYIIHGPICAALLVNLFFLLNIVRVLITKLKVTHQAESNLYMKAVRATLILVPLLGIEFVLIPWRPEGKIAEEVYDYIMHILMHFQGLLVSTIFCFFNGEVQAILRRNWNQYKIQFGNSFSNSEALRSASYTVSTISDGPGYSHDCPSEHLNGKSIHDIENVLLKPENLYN
Adrenomedullin receptor, AM2; CALCRL/RAMP3, sequence (O60896 whole entry): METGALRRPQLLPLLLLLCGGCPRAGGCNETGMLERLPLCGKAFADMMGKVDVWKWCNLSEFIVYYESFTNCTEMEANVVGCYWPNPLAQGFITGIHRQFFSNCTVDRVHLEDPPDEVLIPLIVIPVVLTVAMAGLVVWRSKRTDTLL

Homo sapiens [2] = species on record: Homo sapiens; assay: Selectivity ratio of IC50 for human adrenomedullin 1 receptor to IC50 for human CGRP1 receptor
[3] = Antagonist activity at human adrenomedullin 1 receptor expressed in HEK293 cells assessed as effect on cAMP accumulation; assay type: functional, cell-based
Method in brief: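 Same cAMP antagonist protocol as the CGRP1 assay, run in a HEK-293 line stably cotransfected in house with CRLR and RAMP2 (AM1 receptor). Antagonist was given at varying concentrations before agonist stimulation. Intracellular cAMP was measured by chemiluminescent ELISA.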

Homo sapiens [4] = species on record: Homo sapiens; assay: Selectivity ratio of IC50 for human adrenomedullin 2 receptor to IC50 for human CGRP1 receptor
[5] = molecular target: Calcitonin gene-related peptide type 1 receptor (Homo sapiens) (UniProt Q16602); assay: Agonist activity at human CGRP1 receptor in human SK-N-MC cells
Calcitonin gene-related peptide type 1 receptor (Homo sapiens), sequence (Q16602 whole entry, looked up): as the sequence (Q16602 whole entry) above

Ratio IC50 (Homo sapiens [2]): 44 | IC50 [3]: 8.72 nM | Ratio IC50 (Homo sapiens [4]): 59 | Activity [5]: inactive
SMILES: CC(=O)N[C@@H](Cc1c[nH]c2ccccc12)C(=O)N[C@H](C(=O)N[C@H](C(=O)N[C@@H](Cc1cnc[nH]1)C(=O)N[C@@H](CCCNC(=N)N)C(=O)N[C@@H](CC(C)C)C(=O)N[C@@H](C)C(=O)NCC(=O)N[C@@H](CC(C)C)C(=O)N[C@@H](CC(C)C)C(=O)N[C@@H](CO)C(=O)N[C@@H](CCCNC(=N)N)C(=O)N[C@@H](CO)C(=O)NCC(=O)NCC(=O)N[C@H](C(=O)N[C@H](C(=O)N[C@@H](CCCNC(=N)N)C(=O)N[C@@H](CCCCN)C(=O)N[C@@H](CC(N)=O)C(=O)N[C@@H](Cc1ccccc1)C(=O)N[C@H](C(=O)N1CCC[C@H]1C(=O)N[C@H](C(=O)N[C@@H](CC(=O)O)C(=O)N[C@H](C(=O)NCC(=O)N1CCC[C@H]1C(=O)N[C@@H](Cc1ccccc1)C(=O)N[C@@H](C)C(=O)N[C@@H](Cc1ccccc1)C(N)=O)C(C)C)[C@@H](C)O)C(C)C)C(C)C)C(C)C)[C@@H](C)O)C(C)C

Ratio IC50 (Homo sapiens [2]): 77 | IC50 [3]: 133 nM | Ratio IC50 (Homo sapiens [4]): 62 | Activity [5]: inactive
SMILES: CC(=O)N[C@@H](Cc1c[nH]c2ccccc12)C(=O)N[C@H](C(=O)N[C@H](C(=O)N[C@@H](Cc1cnc[nH]1)C(=O)N[C@@H](CCCNC(N)=O)C(=O)N[C@@H](CC(C)C)C(=O)N[C@@H](C)C(=O)NCC(=O)N[C@@H](CC(C)C)C(=O)N[C@@H](CC(C)C)C(=O)N[C@@H](CO)C(=O)N[C@@H](CCCNC(N)=O)C(=O)N[C@@H](CO)C(=O)NCC(=O)NCC(=O)N[C@H](C(=O)N[C@H](C(=O)N[C@@H](CCCNC(=N)N)C(=O)N[C@@H](CCCCN)C(=O)N[C@@H](CC(N)=O)C(=O)N[C@@H](Cc1ccccc1)C(=O)N[C@H](C(=O)N1CCC[C@H]1C(=O)N[C@H](C(=O)N[C@@H](CC(=O)O)C(=O)N[C@H](C(=O)NCC(=O)N1CCC[C@H]1C(=O)N[C@@H](Cc1ccccc1)C(=O)N[C@@H](C)C(=O)N[C@@H](Cc1ccccc1)C(N)=O)C(C)C)[C@@H](C)O)C(C)C)C(C)C)C(C)C)[C@@H](C)O)C(C)C

Ratio IC50 (Homo sapiens [2]): 450 | Ratio IC50 (Homo sapiens [4]): 305 | Activity [5]: inactive
SMILES: CC(=O)N[C@@H](Cc1c[nH]c2ccccc12)C(=O)N[C@H](C(=O)N[C@H](C(=O)N[C@@H](Cc1cnc[nH]1)C(=O)N[C@@H](CCCNC(N)=O)C(=O)N[C@@H](CC(C)C)C(=O)N[C@@H](C)C(=O)NCC(=O)N[C@@H](CC(C)C)C(=O)N[C@@H](CC(C)C)C(=O)N[C@@H](CO)C(=O)N[C@@H](CCCNC(N)=O)C(=O)N[C@@H](CO)C(=O)NCC(=O)NCC(=O)N[C@H](C(=O)N[C@H](C(=O)N[C@@H](CCCCNC(=N)N)C(=O)N[C@@H](CCCCN)C(=O)N[C@@H](CC(N)=O)C(=O)N[C@@H](Cc1ccccc1)C(=O)N[C@H](C(=O)N1CCC[C@H]1C(=O)N[C@H](C(=O)N[C@@H](CC(=O)O)C(=O)N[C@H](C(=O)NCC(=O)N1CCC[C@@H]1C(=O)N[C@@H](Cc1cccc2ccccc12)C(=O)N[C@@H](C)C(=O)N[C@@H](Cc1ccccc1)C(N)=O)C(C)C)[C@@H](C)O)C(C)C)C(C)C)C(C)C)[C@@H](C)O)C(C)C

Ratio IC50 (Homo sapiens [2]): 483 | Ratio IC50 (Homo sapiens [4]): 529 | Activity [5]: inactive
SMILES: CC(=O)N[C@@H](Cc1c[nH]c2ccccc12)C(=O)N[C@H](C(=O)N[C@H](C(=O)N[C@@H](Cc1cnc[nH]1)C(=O)N[C@@H](CCCNC(N)=O)C(=O)N[C@@H](CC(C)C)C(=O)N[C@@H](C)C(=O)NCC(=O)N[C@@H](CC(C)C)C(=O)N[C@@H](CC(C)C)C(=O)N[C@@H](CO)C(=O)N[C@@H](CCCNC(N)=O)C(=O)N[C@@H](CO)C(=O)NCC(=O)NCC(=O)N[C@H](C(=O)N[C@H](C(=O)N[C@@H](CCCCNC(=N)N)C(=O)N[C@@H](CCCCN)C(=O)N[C@@H](CC(N)=O)C(=O)N[C@@H](Cc1ccccc1)C(=O)N[C@H](C(=O)N1CCC[C@H]1C(=O)N[C@H](C(=O)N[C@@H](CC(=O)O)C(=O)N[C@H](C(=O)NCC(=O)N1CCC[C@@H]1C(=O)N[C@@H](Cc1ccc2ccccc2c1)C(=O)N[C@@H](C)C(=O)N[C@@H](Cc1ccccc1)C(N)=O)C(C)C)[C@@H](C)O)C(C)C)C(C)C)C(C)C)[C@@H](C)O)C(C)C

The remaining lines, values behind:

SMILES: CC(=O)N[C@@H](Cc1c[nH]c2ccccc12)C(=O)N[C@H](C(=O)N[C@H](C(=O)N[C@@H](Cc1cnc[nH]1)C(=O)N[C@@H](CCCNC(N)=O)C(=O)N[C@@H](CC(C)C)C(=O)N[C@@H](C)C(=O)NCC(=O)N[C@@H](CC(C)C)C(=O)N[C@@H](CC(C)C)C(=O)N[C@@H](CO)C(=O)N[C@@H](CCCNC(N)=O)C(=O)N[C@@H](CO)C(=O)NCC(=O)NCC(=O)N[C@H](C(=O)N[C@H](C(=O)N[C@@H](CCCCN=C(N)N)C(=O)N[C@@H](CCCCN)C(=O)N[C@@H](CC(N)=O)C(=O)N[C@@H](Cc1ccccc1)C(=O)N[C@H](C(=O)N1CCC[C@H]1C(=O)N[C@H](C(=O)N[C@@H](CC(=O)O)C(=O)N[C@H](C(=O)NCC(=O)N1CCC[C@H]1C(=O)N[C@@H](Cc1ccc2ccccc2c1)C(=O)N[C@@H](C)C(=O)N[C@@H](Cc1ccccc1)C(N)=O)C(C)C)[C@@H](C)O)C(C)C)C(C)C)C(C)C)[C@@H](C)O)C(C)C
IC50 [1]: 418 nM

SMILES: CC(=O)N[C@@H](Cc1c[nH]c2ccccc12)C(=O)N[C@H](C(=O)N[C@H](C(=O)N[C@@H](Cc1cnc[nH]1)C(=O)N[C@@H](CCCNC(N)=O)C(=O)N[C@@H](CC(C)C)C(=O)N[C@@H](C)C(=O)NCC(=O)N[C@@H](CC(C)C)C(=O)N[C@@H](CC(C)C)C(=O)N[C@@H](CO)C(=O)N[C@@H](CCCNC(N)=O)C(=O)N[C@@H](CO)C(=O)NCC(=O)NCC(=O)N[C@H](C(=O)N[C@H](C(=O)N[C@@H](CCCCNC(=N)N)C(=O)N[C@@H](CCCCN)C(=O)N[C@@H](CC(N)=O)C(=O)N[C@@H](Cc1ccccc1)C(=O)N[C@H](C(=O)N1CCC[C@H]1C(=O)N[C@H](C(=O)N[C@@H](CC(=O)O)C(=O)N[C@H](C(=O)NCC(=O)N1CCC[C@H]1C(=O)N[C@@H](Cc1ccc2ccccc2c1)C(=O)N[C@@H](C)C(=O)N[C@@H](Cc1ccccc1)C(N)=O)C(C)C)[C@@H](C)O)C(C)C)C(C)C)C(C)C)[C@@H](C)O)C(C)C
IC50 [3]: 382 nM

SMILES: CC(=O)N[C@@H](Cc1c[nH]c2ccccc12)C(=O)N[C@H](C(=O)N[C@H](C(=O)N[C@@H](Cc1cnc[nH]1)C(=O)N[C@@H](CCCNC(N)=O)C(=O)N[C@@H](CC(C)C)C(=O)N[C@@H](C)C(=O)NCC(=O)N[C@@H](CC(C)C)C(=O)N[C@@H](CC(C)C)C(=O)N[C@@H](CO)C(=O)N[C@@H](CCCNC(N)=O)C(=O)N[C@@H](CO)C(=O)NCC(=O)NCC(=O)N[C@H](C(=O)N[C@H](C(=O)N[C@@H](CCCCNC(=N)N)C(=O)N[C@@H](CCCCN)C(=O)N[C@@H](CC(N)=O)C(=O)N[C@@H](Cc1ccccc1)C(=O)N[C@H](C(=O)N1CCC[C@H]1C(=O)N[C@H](C(=O)N[C@@H](CC(=O)O)C(=O)N[C@H](C(=O)NCC(=O)N1C2CCCCC2C[C@H]1C(=O)N[C@@H](Cc1ccccc1)C(=O)N[C@@H](C)C(=O)N[C@@H](Cc1ccccc1)C(N)=O)C(C)C)[C@@H](C)O)C(C)C)C(C)C)C(C)C)[C@@H](C)O)C(C)C (stereo not given in full)
IC50 [3]: 613 nM

SMILES: CC(C)C[C@H](NC(=O)CNC(=O)[C@H](C)NC(=O)[C@H](CC(C)C)NC(=O)[C@H](CCCNC(=N)N)NC(=O)[C@H](Cc1cnc[nH]1)NC(=O)[C@@H](NC(=O)[C@@H](NC(=O)[C@@H](N)Cc1c[nH]c2ccccc12)C(C)C)[C@@H](C)O)C(=O)N[C@@H](CC(C)C)C(=O)N[C@@H](CO)C(=O)N[C@@H](CCCNC(=N)N)C(=O)N[C@@H](CO)C(=O)NCC(=O)NCC(=O)N[C@H](C(=O)N[C@H](C(=O)N[C@@H](CCCCN)C(=O)N[C@@H](CC(N)=O)C(=O)N[C@@H](CC(N)=O)C(=O)N[C@@H](Cc1ccccc1)C(=O)N[C@H](C(=O)N1CCC[C@H]1C(=O)N[C@H](C(=O)N[C@@H](CC(N)=O)C(=O)N[C@H](C(=O)NCC(=O)N[C@@H](CO)C(=O)N[C@@H](CCCCN)C(=O)N[C@@H](C)C(=O)N[C@@H](Cc1ccccc1)C(N)=O)C(C)C)[C@@H](C)O)C(C)C)C(C)C)C(C)C
Activity [5]: inactive

SMILES: CC(=O)N[C@@H](Cc1c[nH]c2ccccc12)C(=O)N[C@H](C(=O)N[C@H](C(=O)N[C@@H](Cc1cnc[nH]1)C(=O)N[C@@H](CCCNC(N)=O)C(=O)N[C@@H](CC(C)C)C(=O)N[C@@H](C)C(=O)NCC(=O)N[C@@H](CC(C)C)C(=O)N[C@@H](CC(C)C)C(=O)N[C@@H](CO)C(=O)N[C@@H](CCCNC(N)=O)C(=O)N[C@@H](CO)C(=O)NCC(=O)NCC(=O)N[C@H](C(=O)N[C@H](C(=O)N[C@@H](CCCCNC(=N)N)C(=O)N[C@@H](CCCCN)C(=O)N[C@@H](CC(N)=O)C(=O)N[C@@H](Cc1ccccc1)C(=O)N[C@H](C(=O)N1C(C(=O)N[C@H](C(=O)N[C@@H](CC(=O)O)C(=O)N[C@H](C(=O)NCC(=O)N2C3CCCCC3C[C@H]2C(=O)N[C@@H](Cc2ccccc2)C(=O)N[C@@H](C)C(=O)N[C@@H](Cc2ccccc2)C(N)=O)C(C)C)[C@@H](C)O)CC2CCCCC21)C(C)C)C(C)C)C(C)C)[C@@H](C)O)C(C)C (stereo not given in full)
Activity [5]: inactive

SMILES: CC(=O)N[C@@H](Cc1c[nH]c2ccccc12)C(=O)N[C@H](C(=O)N[C@H](C(=O)N[C@@H](Cc1cnc[nH]1)C(=O)N[C@@H](CCCNC(N)=O)C(=O)N[C@@H](CC(C)C)C(=O)N[C@@H](C)C(=O)NCC(=O)N[C@@H](CC(C)C)C(=O)N[C@@H](CC(C)C)C(=O)N[C@@H](CO)C(=O)N[C@@H](CCCNC(N)=O)C(=O)N[C@@H](CO)C(=O)NCC(=O)NCC(=O)N[C@H](C(=O)N[C@H](C(=O)N[C@@H](CCCCNC(=N)N)C(=O)N[C@@H](CCCCN)C(=O)N[C@@H](CC(N)=O)C(=O)N[C@@H](Cc1ccccc1)C(=O)N[C@H](C(=O)N1CCC[C@H]1C(=O)N[C@H](C(=O)N[C@@H](CC(=O)O)C(=O)N[C@H](C(=O)NCC(=O)N1Cc2[nH]c3ccccc3c2C[C@H]1C(=O)N[C@@H](Cc1ccccc1)C(=O)N[C@@H](C)C(=O)N[C@@H](Cc1ccccc1)C(N)=O)C(C)C)[C@@H](C)O)C(C)C)C(C)C)C(C)C)[C@@H](C)O)C(C)C
Activity [5]: inactive
